Results as given in ChEMBL document CHEMBL5360615, “Pharmacological and Physicochemical Properties Optimization for Dual-Target Dopamine D3 (D3R) and μ-Opioid (MOR) Receptor Ligands as Potentially Safer Analgesics” (J Med Chem, 2023).
Calls of active or inactive are those of the source. The calls are words filed in the database; no cut-off is given here.

Columns and labels:
D(2) dopamine receptor = D(2) dopamine receptor (Homo sapiens, UniProt P14416); experiment: Displacement of [3H]N-methylspiperone from human D2L receptor expressed in HEK293T cell membrane assessed as inhibition constant incubated for 60 mins by MicroBeta scintillation counting method; format: cell membranes
Mu-type opioid receptor [1] = molecular target: Mu-type opioid receptor (Homo sapiens, UniProt P35372); experiment: Displacement of [3H]-DAMGO from human MOR receptor expressed in HEK293T cell membrane assessed as inhibition constant incubated for 60 mins by MicroBeta scintillation counting method; format: cell membranes
Method in brief: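 HEK293 cells stably expressing human MOR, grown in DMEM with 10% FBS and hygromycin B; membranes prepared from confluent cells. Binding buffer 50 mM Tris, 5 mM MgCl2, pH 7.4. Nonspecific binding with 10 μM naloxone. 60 min at RT, then GF/C filtration.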

D(3) dopamine receptor [2] = molecular target: T1, D(3) dopamine receptor (Homo sapiens, UniProt P35462); experiment: Displacement of [3H]N-methylspiperone from human D3R receptor expressed in HEK293T cell membrane assessed as inhibition constant incubated for 60 mins by MicroBeta scintillation counting method; format: cell membranes
Mu-type opioid receptor [3] = molecular target: T2, Mu-type opioid receptor (Mus musculus, UniProt P42866); experiment: Partial agonist activity at SNAP-tagged mouse MOR transfected in HEK293T cells coexpressing wild type Galpha-i2, venus-tagged Gbeta-1 (156 to 239 residues), venus-tagged Ggamma2 (1 to 155 residues) and Rluc8 fused masGRK3ct assessed as Galpha-i2 activation using coelenterazine as substrate incubated for 40 mins by BRET based GPA assay; format: functional, cell-based
Method in brief: (§1)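 HEK293T cells transiently transfected with BRET sensors (DNA:PEI 1:6), plated into poly-D-lysine plates and assayed 48 h post-transfection. Cells washed and held in D-PBS 30 min at 37 °C. Coelenterazine h 5 μM final; ligands 10 μM to 0.01 nM. At least three independent experiments in duplicate.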

[4] = molecular target: Mu-type opioid receptor (Mus musculus) (UniProt P42866); experiment: Partial agonist activity at SNAP-tagged mouse MOR transfected in HEK293T cells coexpressing wild type Galpha-i2, venus-tagged Gbeta-1 (156 to 239 residues), venus-tagged Ggamma2 (1 to 155 residues) and Rluc8 fused masGRK3ct assessed as Galpha-i2 activation at 10 uM using coelenterazine as substrate incubated for 40 mins by BRET based GPA assay relative to control; format: functional, cell-based; method in brief: as §1
[5] = molecular target: Mu-type opioid receptor (Mus musculus) (UniProt P42866); experiment: Partial agonist activity at Rluc8 fused mouse MOR transfected in HEK293T cells coexpressing wild type GRK2 assessed as arrestin-3 recruitment at 10 uM using coelenterazine as substrate incubated for 40 mins by BRET assay relative to control; format: functional, cell-based
Method in brief: (§2)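 HEK293T cells transiently transfected with BRET sensors (DNA:PEI 1:6), plated into poly-D-lysine plates and assayed 48 h post-transfection. Cells washed and held in D-PBS 30 min at 37 °C. Coelenterazine h 5 μM final; ligands 10 μM to 0.01 nM. […] At least three independent experiments in duplicate.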

[6] = molecular target: Mu-type opioid receptor (Mus musculus) (UniProt P42866); experiment: Partial agonist activity at Rluc8 fused mouse MOR transfected in HEK293T cells assessed as Nb33 recruitment at 10 uM using coelenterazine as substrate incubated for 40 mins by BRET assay relative to control; format: functional, cell-based; method in brief: as §1
Mu-type opioid receptor [7] = molecular target: T2, Mu-type opioid receptor; experiment: (§3) Partial agonist activity at Rluc8 fused mouse MOR transfected in HEK293T cells assessed as Nb33 recruitment using coelenterazine as substrate incubated for 40 mins by BRET assay; format: functional, cell-based; method in brief: as §1
D(3) dopamine receptor [8] = molecular target: T1, D(3) dopamine receptor; experiment: Antagonist activity at SNAP-tagged human D3R receptor transfected in HEK293T cells coexpressing wild type Galpha-oA, venus-tagged Gbeta-1 (156 to 239 residues), venus-tagged Ggamma2 (1 to 155 residues) and Rluc8 fused masGRK3ct assessed as Galpha-oA activation using coelenterazine as substrate incubated for 40 mins in presence of quinpirole by BRET based GPA assay; format: functional, cell-based
[9] = molecular target: Mu-type opioid receptor (Mus musculus) (UniProt P42866); experiment: Partial agonist activity at Rluc8 fused mouse MOR transfected in HEK293T cells coexpressing wild type GRK2 assessed as arrestin-3 recruitment using coelenterazine as substrate incubated for 40 mins by BRET assay; format: functional, cell-based; method in brief: as §1
[10] = molecular target: Mu-type opioid receptor (Mus musculus) (UniProt P42866); experiment: as §3; format: functional, cell-based; method in brief: as §1
D(3) dopamine receptor [11] = molecular target: T1, D(3) dopamine receptor; experiment: Partial agonist activity at SNAP-tagged human D3R receptor transfected in HEK293T cells coexpressing wild type Galpha-oA, venus-tagged Gbeta-1 (156 to 239 residues), venus-tagged Ggamma2 (1 to 155 residues) and Rluc8 fused masGRK3ct assessed as Galpha-oA activation using coelenterazine as substrate incubated for 40 mins by BRET based GPA assay; format: functional, cell-based
[12] = molecular target: Mu-type opioid receptor (Mus musculus) (UniProt P42866); experiment: Agonist activity at Rluc8 fused mouse MOR transfected in HEK293T cells coexpressing wild type GRK2 assessed as arrestin-3 recruitment at 10 uM using coelenterazine as substrate incubated for 40 mins by BRET assay relative to control; format: functional, cell-based; details: filed as agonist; method in brief: as §2
[13] = molecular target: Mu-type opioid receptor (Mus musculus) (UniProt P42866); experiment: Agonist activity at Rluc8 fused mouse MOR transfected in HEK293T cells assessed as Nb33 recruitment at 10 uM using coelenterazine as substrate incubated for 40 mins by BRET assay relative to control; format: functional, cell-based; details: filed as agonist; method in brief: as §2
Mu-type opioid receptor [14] = molecular target: T2, Mu-type opioid receptor; experiment: Agonist activity at SNAP-tagged mouse MOR transfected in HEK293T cells coexpressing wild type Galpha-i2, venus-tagged Gbeta-1 (156 to 239 residues), venus-tagged Ggamma2 (1 to 155 residues) and Rluc8 fused masGRK3ct assessed as Galpha-i2 activation using coelenterazine as substrate incubated for 40 mins by BRET based GPA assay; format: functional, cell-based; details: read-out: EC50; method in brief: as §1
Mu-type opioid receptor [15] = molecular target: T2, Mu-type opioid receptor; experiment: Agonist activity at Rluc8 fused mouse MOR transfected in HEK293T cells assessed as Nb33 recruitment using coelenterazine as substrate incubated for 40 mins by BRET assay; format: functional, cell-based; method in brief: as §1
Mu-type opioid receptor [16] = molecular target: T2, Mu-type opioid receptor; experiment: Agonist activity at Rluc8 fused mouse MOR transfected in HEK293T cells coexpressing wild type GRK2 assessed as arrestin-3 recruitment using coelenterazine as substrate incubated for 40 mins by BRET assay; format: functional, cell-based; method in brief: as §1

T1 sequence (P35462 whole entry, the tested form may be a part): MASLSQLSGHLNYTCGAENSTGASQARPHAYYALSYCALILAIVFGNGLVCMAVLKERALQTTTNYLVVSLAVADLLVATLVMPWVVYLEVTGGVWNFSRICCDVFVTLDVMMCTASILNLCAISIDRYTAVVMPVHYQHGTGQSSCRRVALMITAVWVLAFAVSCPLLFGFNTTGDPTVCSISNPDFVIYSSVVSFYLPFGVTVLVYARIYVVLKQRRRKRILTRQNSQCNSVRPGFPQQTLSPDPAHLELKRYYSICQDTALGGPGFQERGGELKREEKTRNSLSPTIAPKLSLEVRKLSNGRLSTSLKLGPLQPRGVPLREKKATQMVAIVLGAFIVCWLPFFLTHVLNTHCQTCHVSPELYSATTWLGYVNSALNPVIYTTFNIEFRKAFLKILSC
Chain of Mu-type opioid receptor (Homo sapiens, UniProt P35372) (P35372 whole entry): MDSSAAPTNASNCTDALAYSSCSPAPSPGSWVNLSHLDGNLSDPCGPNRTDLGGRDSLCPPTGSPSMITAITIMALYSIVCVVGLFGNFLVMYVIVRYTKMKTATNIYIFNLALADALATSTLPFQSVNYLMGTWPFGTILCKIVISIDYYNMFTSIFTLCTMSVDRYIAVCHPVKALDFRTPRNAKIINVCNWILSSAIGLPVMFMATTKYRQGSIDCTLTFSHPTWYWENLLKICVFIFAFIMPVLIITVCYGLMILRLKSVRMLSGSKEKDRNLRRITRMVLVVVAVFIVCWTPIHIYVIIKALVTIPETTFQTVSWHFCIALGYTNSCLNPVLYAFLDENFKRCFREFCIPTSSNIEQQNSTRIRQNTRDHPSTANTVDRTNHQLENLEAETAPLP
Chain of Mu-type opioid receptor (Mus musculus) (P42866 whole entry, the tested form may be a part): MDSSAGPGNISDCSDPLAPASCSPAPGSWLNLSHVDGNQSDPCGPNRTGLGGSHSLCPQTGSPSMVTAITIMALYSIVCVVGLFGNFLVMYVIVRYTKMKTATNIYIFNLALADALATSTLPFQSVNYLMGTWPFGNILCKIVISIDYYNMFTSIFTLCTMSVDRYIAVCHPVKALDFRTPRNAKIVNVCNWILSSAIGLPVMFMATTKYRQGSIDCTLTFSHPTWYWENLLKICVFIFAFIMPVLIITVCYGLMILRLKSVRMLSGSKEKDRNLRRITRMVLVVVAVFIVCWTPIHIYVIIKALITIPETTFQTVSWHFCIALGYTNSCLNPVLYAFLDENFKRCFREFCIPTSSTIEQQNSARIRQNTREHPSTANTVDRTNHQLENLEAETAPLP
T2 sequence (P42866 whole entry, the tested form may be a part): as above
Chain of D(2) dopamine receptor (P14416 whole entry): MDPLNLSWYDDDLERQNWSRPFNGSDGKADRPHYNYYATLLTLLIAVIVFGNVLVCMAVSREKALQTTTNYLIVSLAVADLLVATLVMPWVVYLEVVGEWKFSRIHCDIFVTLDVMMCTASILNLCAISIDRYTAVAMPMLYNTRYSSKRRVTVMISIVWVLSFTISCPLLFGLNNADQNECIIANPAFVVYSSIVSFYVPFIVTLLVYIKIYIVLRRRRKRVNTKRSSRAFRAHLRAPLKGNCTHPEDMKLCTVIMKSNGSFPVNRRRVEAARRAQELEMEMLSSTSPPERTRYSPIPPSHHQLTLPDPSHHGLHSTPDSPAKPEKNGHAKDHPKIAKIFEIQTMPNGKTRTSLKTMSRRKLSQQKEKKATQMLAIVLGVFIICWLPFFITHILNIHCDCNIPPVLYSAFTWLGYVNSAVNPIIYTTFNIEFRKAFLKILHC

| SMILES | Ki (D(2) dopamine receptor) [nM] | Ki (Mu-type opioid receptor [1]) [nM] | Ki (D(3) dopamine receptor [2]) [nM] | other results |
| --- | --- | --- | --- | --- |
| FC(F)(F)c1cccc(N2CCN(CCCOC3(c4ccccn4)CCOC4(CCCC4)C3)CC2)n1 (stereo not drawn) | 1310 | 1640 | 286 | – |
| Clc1cccc(N2CCN(CCCOC3(c4ccccn4)CCOCC3)CC2)c1Cl | – | 1750 | – | – |
| CN(C)C(=O)C(CCN1C[C@H](O)C[C@H]1C(=O)NCCCCN1CCN(c2cccc(Cl)c2Cl)CC1)(c1ccccc1)c1ccccc1 | – | 564 | – | EC50 (Mu-type opioid receptor [3]): 1810 nM |
| COc1ccsc1CNCC[C@@]1(c2ccccn2)CCOC2(CCCC2)C1 [OLICERIDINE] | 83200 | – | 6860 | Emax [4]: 93.2%; Emax [5]: 49.1%; Emax [6]: 31.4% |
| Clc1ccc([C@@H]2C[C@H]2NCCC2(c3ccccn3)CCOCC2)cc1 (relative stereo) | – | 1580 | – | – |
| CN(C)C(=O)C(CCN[C@@H]1C[C@H]1c1ccc(F)cc1)(c1ccccc1)c1ccccc1 (relative stereo) | – | 47 | – | – |
| CC1CCC(CN2CCN(c3cccc(Cl)c3Cl)CC2)CN1CCC(C(=O)N(C)C)(c1ccccc1)c1ccccc1 (stereo not drawn) | 146 | 867 | 309 | – |
| CN(C)C(=O)C(CCN1C[C@H](F)C[C@H]1C(=O)NCCCCN1CCN(c2cccc(C(F)(F)F)n2)CC1)(c1ccccc1)c1ccccc1 | – | 192 | – | EC50 (Mu-type opioid receptor [7]): 5750 nM; EC50 (Mu-type opioid receptor [3]): 1160 nM |
| CCc1cc(Cl)c(OC)c(N2CCN(C[C@@H]3C[C@@H](O)CN3CCC(C(=O)N(C)C)(c3ccccc3)c3ccccc3)CC2)c1 | 870 | 377 | 111 | IC50 (D(3) dopamine receptor [8]): 2950 nM; EC50 (D(3) dopamine receptor [8]; hek293t): 2960 nM; Activity [9]: inactive; Activity [10]: inactive; Emax ([4]; filed as partial agonist): 86.1%; EC50 (D(3) dopamine receptor [11]): 25.4 nM; Activity [5]: inactive; EC50 (Mu-type opioid receptor [3]): 3310 nM; Emax [6]: inactive |
| CCC1(CC)CC(OCCCN2CCN(c3cccc(Cl)c3Cl)CC2)(c2ccccn2)CCO1 (stereo not drawn) | 122 | 2270 | 21.7 | – |
| Fc1cncc(CNCC[C@@]2(c3ccccn3)CCOC3(CCCC3)C2)c1 | > 100000 | 54.7 | 85100 | – |
| CN(C)C(=O)C(CCN1C[C@H](O)C[C@H]1CN1CCN(c2cccc(C(F)(F)F)n2)CC1)(c1ccccc1)c1ccccc1 | 4660 | 782 | 2700 | – |
| FC(F)(F)c1cccc(N2CCN(CCC3(c4ccccn4)CCOC4(CCCC4)C3)CC2)n1 (stereo not drawn) | 5430 | 166 | 734 | – |
| CN(C)C(=O)C(CCN1C[C@H](O)C[C@H]1C(=O)NCCCCN1CCN(c2cccc(C(F)(F)F)n2)CC1)(c1ccccc1)c1ccccc1 | – | 791 | – | EC50 (Mu-type opioid receptor [3]): 470 nM |
| CCc1cc(Cl)c(OC)c(N2CCN(CCCCc3cn(CCC(C(=O)N(C)C)(c4ccccc4)c4ccccc4)nn3)CC2)c1 | – | 2120 | – | – |
| CCc1cc(Cl)c(OC)c(N2CCN(Cc3cn(CCC(C(=O)N(C)C)(c4ccccc4)c4ccccc4)nn3)CC2)c1 | – | 2380 | – | – |
| CCC1(CC)CC(OCCCNCc2cccc(Cl)c2Cl)(c2ccccn2)CCO1 (stereo not drawn) | 13400 | 540 | 1180 | – |

| SMILES | Ki (D(2) dopamine receptor) [nM] | Ki (Mu-type opioid receptor [1]) [nM] | Ki (D(3) dopamine receptor [2]) [nM] | other results |
| --- | --- | --- | --- | --- |
| FC(F)(F)c1cccc(N2CCN(CCC3(c4ccccn4)CCOCC3)CC2)n1 | – | 1670 | – | – |
| FC(F)(F)c1cccc(N2CCN(CCCOC3(c4ccccn4)CCOCC3)CC2)n1 | – | 2070 | – | – |
| COc1ccccc1[C@@H]1C[C@H]1NCCC(C(=O)N(C)C)(c1ccccc1)c1ccccc1 (relative stereo) | – | 55.2 | – | – |
| C[C@@H](NC(=O)[C@@H](N)Cc1ccc(O)cc1)C(=O)NCC(=O)N(C)[C@@H](Cc1ccccc1)C(=O)NCCO | – | – | – | Emax [12]: 98.7%; Emax [13]: 98.5% |
| CN(C)C(=O)C(CCN1C[C@H](O)C[C@H]1CN1CCN(c2cccc(Cl)c2Cl)CC1)(c1ccccc1)c1ccccc1 | 1180 | 529 | 247 | Activity (D(3) dopamine receptor [8]): inactive; Activity [9]: inactive; EC50 (Mu-type opioid receptor [7]): 3330 nM; Emax ([4]; filed as partial agonist): 73.6%; Activity [5]: inactive; EC50 (Mu-type opioid receptor [3]): 3450 nM; Emax [6]: 12.7% |
| COc1ccc([C@@H]2C[C@H]2NCCC(C(=O)N(C)C)(c2ccccc2)c2ccccc2)cc1 (relative stereo) | – | 81.8 | – | – |
| CN(C)C(=O)C(CCN1C[C@H](F)C[C@H]1C(=O)NCCCCN1CCN(c2cccc(Cl)c2Cl)CC1)(c1ccccc1)c1ccccc1 | – | 787 | – | – |
| CN(C)C(=O)C(CCN[C@@H]1C[C@H]1c1ccc(Cl)cc1)(c1ccccc1)c1ccccc1 (relative stereo) | – | 12.3 | – | – |
| CCC1(CC)CC(OCCCNCc2cccc(C(F)(F)F)n2)(c2ccccn2)CCO1 (stereo not drawn) | – | 2520 | 2700 | – |
| CCCN(CCC(C(=O)N(C)C)(c1ccccc1)c1ccccc1)[C@@H]1C[C@H]1c1ccc(Cl)cc1 (relative stereo) | – | 31.2 | – | – |
| Clc1cccc(N2CCN(CCC3(c4ccccn4)CCOCC3)CC2)c1Cl | – | 691 | – | EC50 (Mu-type opioid receptor [14]): 848 nM; EC50 (Mu-type opioid receptor [15]): 1590 nM; EC50 (Mu-type opioid receptor [16]): 6480 nM |
| CCC1(CC)CC(OCCCN2CCN(c3cccc(C(F)(F)F)n3)CC2)(c2ccccn2)CCO1 (stereo not drawn) | 1240 | 745 | – | – |
| Clc1cccc(N2CCN(CCCCNCCC3(c4ccccn4)CCOCC3)CC2)c1Cl | – | 1460 | – | – |
| CN(C)C(=O)C(CCN1CCN(c2nsc3ccccc23)CC1)(c1ccccc1)c1ccccc1 | 465 | 0.364 | – | – |
| CN(C)C(=O)C(CCN1CCN(c2cccc(C(F)(F)F)n2)CC1)(c1ccccc1)c1ccccc1 | – | 1.23 | – | – |
| CN(C)C(=O)C(CCN(CCO)[C@@H]1C[C@H]1c1ccc(Cl)cc1)(c1ccccc1)c1ccccc1 (relative stereo) | 7330 | 26.9 | – | – |
